In ChEMBL document CHEMBL3817776, “Discovery and Structure-Activity Relationships of the Neoseptins: A New Class of Toll-like Receptor-4 (TLR4) Agonists” (J Med Chem, 2016):
The source made the active and inactive calls. The rule behind the calls is not given here.

target: T1, Toll-like receptor 4 (Mus musculus, UniProt Q9QUK6); experiment: (§1) Agonist activity at TLR4 in C57BL/6J mouse macrophages assessed as stimulation of TNFalpha release after 4 hrs by ELISA
T1 sequence (Q9QUK6 whole entry): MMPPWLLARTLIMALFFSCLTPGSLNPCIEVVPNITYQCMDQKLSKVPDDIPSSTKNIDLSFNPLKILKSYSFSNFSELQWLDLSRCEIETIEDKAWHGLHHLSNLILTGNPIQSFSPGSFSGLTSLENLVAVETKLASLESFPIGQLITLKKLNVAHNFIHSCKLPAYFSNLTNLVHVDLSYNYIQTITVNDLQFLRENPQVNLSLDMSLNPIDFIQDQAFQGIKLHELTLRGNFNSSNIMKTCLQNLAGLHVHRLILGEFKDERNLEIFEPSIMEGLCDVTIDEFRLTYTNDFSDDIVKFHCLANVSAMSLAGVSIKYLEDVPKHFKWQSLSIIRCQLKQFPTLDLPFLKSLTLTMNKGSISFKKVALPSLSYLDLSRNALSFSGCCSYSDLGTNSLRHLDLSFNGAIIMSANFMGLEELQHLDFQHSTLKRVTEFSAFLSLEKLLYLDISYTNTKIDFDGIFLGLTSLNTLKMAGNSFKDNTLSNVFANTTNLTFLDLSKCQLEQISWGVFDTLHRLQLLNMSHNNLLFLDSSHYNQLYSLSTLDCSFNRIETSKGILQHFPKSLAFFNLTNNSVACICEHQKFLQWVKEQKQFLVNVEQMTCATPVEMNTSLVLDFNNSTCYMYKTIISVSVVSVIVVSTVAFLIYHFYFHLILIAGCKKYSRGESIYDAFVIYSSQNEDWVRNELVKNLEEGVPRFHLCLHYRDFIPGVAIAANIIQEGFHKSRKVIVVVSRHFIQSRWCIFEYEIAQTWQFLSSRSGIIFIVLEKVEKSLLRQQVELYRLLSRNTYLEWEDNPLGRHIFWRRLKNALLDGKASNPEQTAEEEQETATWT
How it was run: (§2)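 Peritoneal macrophages from wild-type C57BL/6J mice, collected by PBS lavage and cultured in DMEM/10% FBS at 37 °C, 5% CO2. Seeded at 1 × 10^5 cells/well and treated 4 h with compound in DMSO (0.5% final) beside ultra-pure LPS and DMSO controls. Supernatant TNF-α measured by ELISA; mean of triplicates.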

Row | SMILES | EC50
1 | COc1ccc(CC[C@H](NC(=O)c2ccc(N)c(CCc3ccc(O)cc3)c2)C(=O)OC(C)(C)C)cc1 | 22.2 µM
2 | CC(C)(C)OC(=O)[C@H](CCC1CCCCC1)NC(=O)c1ccc(N)c(CCc2ccc(O)cc2)c1 | 29.5 µM
3 | CC(C)(C)OC(=O)[C@H](CCc1ccccc1)NC(=O)c1ccc(N)c(OCCc2ccc(O)cc2)c1 | 20.7 µM
4 | Cc1ccc(CC[C@H](NC(=O)c2ccc(N)c(CCc3ccc(O)cc3)c2)C(=O)OC(C)(C)C)cc1 | 21.6 µM

target: T2, Toll-like receptor 4 (Mus musculus) (UniProt Q9QUK6); experiment: as §1; how it was run: as §2
T2 sequence (whole entry): T1 sequence (Q9QUK6 whole entry)

Row | SMILES | Activity
5 | CC(C)(C)OC(=O)[C@H](CCc1ccccc1)NC(=O)c1ccc(N)c(OCCc2ccc(O)cc2)c1 | Dose-dependent effect

target: T2, Toll-like receptor 4 (Mus musculus); experiment: Agonist activity at TLR4 in C57BL/6J mouse macrophages assessed as stimulation of TNFalpha release at 50 uM after 4 hrs by ELISA; how it was run: as §2

Row | SMILES | Activity
6 | COc1ccc(CC[C@H](NC(=O)c2ccc(N)c(CCc3ccc(O)cc3)c2)C(=O)OC(C)(C)C)cc1 | Active
7 | CC(C)(C)OC(=O)[C@H](CCc1ccccc1)NC(=O)c1ccc([N+](=O)[O-])c(OCCc2ccc(O)cc2)c1 | inactive
8 | CC(C)(C)OC(=O)[C@@H](N)Cc1ccccc1 | inactive
9 | CCCCCCCCCCNC(=O)[C@H](CCc1ccccc1)NC(=O)c1ccc(N)c(CCc2ccc(O)cc2)c1 | inactive
10 | CC(C)(C)OC(=O)[C@H](CCc1ccc(F)cc1)NC(=O)c1ccc(N)c(CCc2ccc(O)cc2)c1 | Active
11 | CC(C)(C)OC(=O)[C@H](CCc1ccccc1)NC(=O)c1cccc(OCCc2ccc(O)cc2)c1 | inactive
12 | COc1ccc(C[C@H](N)C(=O)Nc2ccc(C(=O)N[C@@H](CCc3ccccc3)C(=O)O)cc2OCCc2ccc(O)cc2)cc1 | Active
13 | CC(C)(C)OC(=O)[C@H](CCC1CCCCC1)NC(=O)c1ccc(N)c(CCc2ccc(O)cc2)c1 | Active
14 | CC(C)(C)OC(=O)[C@H](CCc1ccc(O)cc1)NC(=O)c1ccc(N)c(CCc2ccc(O)cc2)c1 | inactive
15 | CC[C@H](N)C(=O)OC(C)(C)C | Active
16 | Nc1ccc(C(=O)N[C@@H](CCc2ccccc2)C(=O)O)cc1OCCc1ccc(O)cc1 | inactive
17 | CC(C)(C)NC(=O)[C@H](CCc1ccccc1)NC(=O)c1ccc(N)c(CCc2ccc(O)cc2)c1 | inactive
18 | CC(C)(C)OC(=O)[C@H](CCc1ccc(N)cc1)NC(=O)c1ccc(N)c(CCc2ccc(O)cc2)c1 | inactive
19 | COc1ccc(CCc2cc(C(=O)N[C@@H](CCc3ccccc3)C(=O)OC(C)(C)C)ccc2N)cc1 | inactive
20 | CCCCCCNC(=O)[C@H](CCc1ccccc1)NC(=O)c1ccc(N)c(CCc2ccc(O)cc2)c1 | Active
21 | CC(C)(C)OC(=O)[C@H](CCc1ccccc1)NCc1ccc(N)c(CCc2ccc(O)cc2)c1 | inactive
22 | CC(C)(C)OC(=O)[C@H](CCc1ccccc1)NC(=O)c1cc(CCc2ccc(O)cc2)ccc1N | inactive
23 | CNc1ccc(C(=O)N[C@@H](CCc2ccccc2)C(=O)OC(C)(C)C)cc1CCc1ccc(O)cc1 | inactive
24 | CC(C)(C)OC(=O)[C@H](CCc1ccccc1)NC(=O)c1ccc(N)c(Nc2ccc(O)cc2)c1 | inactive
25 | CC(C)(C)OC(=O)[C@H](CCc1ccccc1)NC(=O)c1ccc(N)c(CCc2ccccc2)c1 | inactive

Row | SMILES | Activity
26 | CC(C)(C)OC(=O)[C@H](CCc1ccccc1)NC(=O)c1cc(N)cc(CCc2ccc(O)cc2)c1 | Active
27 | CC(C)(C)OC(=O)[C@H](CCCc1ccccc1)NC(=O)c1ccc(N)c(CCc2ccc(O)cc2)c1 | inactive
28 | CC(C)(C)OC(=O)[C@H](CCc1ccccc1)NC(=O)c1ccc(N)c(CCCc2ccc(O)cc2)c1 | Active
29 | CC(C)(C)OC(=O)[C@H](CCc1ccccc1)NC(=O)c1ccc(N)c(OCCc2cccc(O)c2)c1 | Active
30 | CN(C)c1ccc(C(=O)N[C@@H](CCc2ccccc2)C(=O)OC(C)(C)C)cc1CCc1ccc(O)cc1 | inactive
31 | N[C@@H](Cc1ccc2ccccc2c1)C(=O)Nc1ccc(C(=O)N[C@@H](CCc2ccccc2)C(=O)O)cc1OCCc1ccc(O)cc1 | Active
32 | CC(C)(C)OC(=O)[C@H](CCc1ccccc1)NC(=O)c1cccc(CCc2ccc(O)cc2)c1 | inactive
33 | NC(=O)[C@H](CCc1ccccc1)NC(=O)c1ccc(N)c(CCc2ccc(O)cc2)c1 | inactive
34 | CC(C)(C)OC(=O)[C@H](CCc1ccccc1)NC(=O)c1ccc(N)c(CCc2cccc(O)c2)c1 | Active
35 | Nc1ccc(C(=O)N[C@@H](CCc2ccccc2)C(=O)OC23CC4CC(CC(C4)C2)C3)cc1CCc1ccc(O)cc1 | inactive
36 | CC(C)(C)OC(=O)[C@H](CCc1ccccc1)NC(=O)c1ccc(N)c(OCCc2ccc(O)c(Cl)c2)c1 | inactive
37 | CC(C)(C)OC(=O)[C@H](CCc1ccccc1)NC(=O)c1ccc(N)c(Cc2ccc(O)cc2)c1 | inactive
38 | CC(C)(C)OC(=O)[C@H](CCc1ccccc1)NC(=O)c1ccc(N)c(C#Cc2ccc(O)cc2)c1 | inactive
39 | CC(C)(C)OC(=O)[C@H](CCc1ccccc1)NC(=O)c1ccc(N)c(COc2ccc(O)cc2)c1 | Active
40 | CC(C)(C)OC(=O)[C@H](CCc1ccccc1)NC(=O)c1ccc(N)c(OCCCCc2ccc(O)cc2)c1 | inactive
41 | CC(C)(C)OC(=O)[C@H](CCc1ccccc1)NC(=O)c1ccc(N)c(OCCCc2ccc(O)cc2)c1 | inactive
42 | CSCC[C@H](N)C(=O)OC(C)(C)C | inactive
43 | CC(C)C[C@H](N)C(=O)OC(C)(C)C | Active
44 | CC(C)(C)OC(=O)[C@H](CCc1ccccc1)NC(=O)c1ccc(N)c(CCc2ccccc2O)c1 | inactive
45 | CC(C)(C)OC(=O)[C@H](CCc1ccccc1)NC(=O)c1ccc(N)c(OCCc2ccccc2)c1 | inactive

Row | SMILES | Activity
46 | Cc1ccc(CC[C@H](NC(=O)c2ccc(N)c(CCc3ccc(O)cc3)c2)C(=O)OC(C)(C)C)cc1 | Active
47 | CC(C)(C)OC(=O)[C@H](CCc1ccccc1)NC(=O)c1ccc(N)c(Sc2ccc(O)cc2)c1 | inactive
48 | CC(C)(C)OC(=O)[C@H](CCCCc1ccccc1)NC(=O)c1ccc(N)c(CCc2ccc(O)cc2)c1 | inactive
49 | CC(C)(C)COC(=O)[C@H](CCc1ccccc1)NC(=O)c1ccc(N)c(CCc2ccc(O)cc2)c1 | inactive
50 | CCCCCCCNC(=O)[C@H](CCc1ccccc1)NC(=O)c1ccc(N)c(CCc2ccc(O)cc2)c1 | inactive
51 | CC(C)(C)OC(=O)[C@H](CCc1ccccc1)NC(=S)c1ccc(N)c(CCc2ccc(O)cc2)c1 | inactive
52 | N[C@@H](Cc1ccccc1)C(=O)Nc1ccc(C(=O)N[C@@H](CCc2ccccc2)C(=O)O)cc1OCCc1ccc(O)cc1 | Active
53 | CN(C(=O)c1ccc(N)c(CCc2ccc(O)cc2)c1)[C@@H](CCc1ccccc1)C(=O)OC(C)(C)C | inactive
54 | CC(C)(C)OC(=O)[C@H](CCc1ccccc1)NC(=O)c1ccc(N)c(-c2ccc(O)cc2)c1 | inactive
55 | Nc1ccc(C(=O)N[C@@H](CCc2ccccc2)C(=O)O)cc1CCc1ccc(O)cc1 | inactive
56 | C#CCC(C)(C)OC(=O)[C@H](CCc1ccccc1)NC(=O)c1ccc(N)c(CCc2ccc(O)cc2)c1 | inactive
57 | CCC(C)(C)OC(=O)[C@H](CCc1ccccc1)NC(=O)c1ccc(N)c(CCc2ccc(O)cc2)c1 | Active
58 | CCCCCCCCNC(=O)[C@H](CCc1ccccc1)NC(=O)c1ccc(N)c(CCc2ccc(O)cc2)c1 | inactive
59 | CC(C)(C)OC(=O)[C@H](CCc1ccc(Cl)cc1)NC(=O)c1ccc(N)c(CCc2ccc(O)cc2)c1 | inactive
60 | CC(C)OC(=O)[C@H](CCc1ccccc1)NC(=O)c1ccc(N)c(CCc2ccc(O)cc2)c1 | inactive
61 | CC(C)[C@H](N)C(=O)OC(C)(C)C | Active
62 | CCCCCCCCCNC(=O)[C@H](CCc1ccccc1)NC(=O)c1ccc(N)c(CCc2ccc(O)cc2)c1 | inactive
63 | CC(C)(C)OC(=O)[C@H](CCc1ccccc1)NC(=O)c1ccc(N)c(OCCc2ccc(O)c(F)c2)c1 | inactive
64 | CC(=O)Nc1ccc(C(=O)N[C@@H](CCc2ccccc2)C(=O)OC(C)(C)C)cc1CCc1ccc(O)cc1 | inactive
